Results on 5 compounds are retold here after ChEMBL document CHEMBL1138466, “Isaindigotone derivatives: a new class of highly selective ligands for telomeric G-quadruplex DNA” (J Med Chem, 2009).

In general, ΔTm refers to the change in melting temperature against a reference sample. For orientation: IC50 means the concentration at which inhibition is half-maximal.

Calls of active or inactive are those of the source. The rule behind the calls is not given here.

Experiment [1] relates to Nucleic Acid. Kind of experiment: Binding affinity to oligonucleotide HTG21 by florescence titration assay in presence of K+ solution. The experiment is classed as nucleic-acid assay. The method in brief:
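Fluorescence titration at 25 °C in 10 mM Tris-HCl pH 7.2 with 100 mM KCl. HTG21 DNA added to ligand up to 0–2 µM final, with at least 10 min equilibration after each addition. Excitation at 343 or 353 nm depending on ligand. Binding constant Kb derived from the titration.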

The subject of experiment [2] is Nucleic Acid. Kind of experiment: Binding affinity to F21T human telomeric DNA assessed as change in melting temperature at 1 uM by FRET assay. The class given is nucleic-acid assay. The method in brief:
(§1)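 FRET melting of dual-labelled probes (FAM/TAMRA): G-quadruplex F21T or hairpin duplex F10T, 0.2 µM, in 10 mM Tris-HCl pH 7.2 with 60 mM KCl, ligand 1 µM. Emission read at 530 nm (excitation 470 nm) every 1 °C from 37 to 99 °C, with a 30 s hold before each reading. ΔTm is taken relative to the annealed probe without ligand.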

Experiment [3] concerns Nucleic Acid. The experiment in a line: Binding affinity to F10T hairpin duplex DNA assessed as change in melting temperature at 1 uM by FRET assay. The class given is nucleic-acid assay. Put shortly: as §1
A short description of experiment [4]: Inhibition of human telomerase in human MCF7 cell free extract by TRAP-LIG assay. Put shortly:
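TRAP-LIG: MCF-7 protein extract (500 ng) extends TS primer in TRAP buffer (pH 8.3, 68 mM KCl) with 125 µM dNTPs and ligand, 20 min at 30 °C. Product purified to remove ligand, then PCR-amplified with ACX primer for 35 cycles. Products resolved on 16% PAGE with silver staining; IC50 computed from band optical density.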

Experiment [5] relates to HL-60. Kind of experiment: Cytotoxicity against human HL60 cells at 4.5 uM after 12 days. The class given is functional, cell-based.
Experiment [6] deals with HL-60. Kind of experiment: Cytotoxicity against human HL60 cells after 2 days by MTT assay. The experiment is classed as functional, cell-based. Particulars: HL-60, 48 h. The method in brief: (§2)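 MTT viability: HL60 or CA46 cells seeded at 1.0 × 10³ per well and exposed to a ligand concentration series for 48 h at 37 °C, 5% CO₂. MTT added for 4 h, then DMSO; absorbance read at 570 nm. Each dose tested in triplicate; IC50 taken from mean OD versus concentration curves.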
A general note: Tetrazolium assays rely on reduction of a dye to a coloured formazan, in cell work by metabolically active cells.

In experiment [7] the test system is Nucleic Acid. Kind of experiment: Binding affinity to HTG21 DNA assessed as induction of guanine-rich DNA to G-quadruplex structure formation. The class given is nucleic-acid assay. The method in brief:
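CD titration: HTG21 5 µM in 10 mM Tris-HCl pH 7.2, without or with 100 mM KCl. Annealed at 90 °C for 5 min, cooled slowly, held at 4 °C overnight. Ligand added at 0–5 mol equiv at 25 °C with at least 13 min equilibration per addition. Spectra recorded 230–450 nm in a 4 mm quartz cuvette.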

The test system of experiment [8] is HL-60. Kind of experiment: Induction of telomere shortening in human HL60 cells assessed as telomere length at 1.8 uM by telomeric restriction fragment assay. The experiment is classed as functional. Put shortly:
(§3)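 TRF length: HL60 or CA46 cells treated for 16 days with 0.9 or 1.8 µM ligand or 0.1% DMSO. Genomic DNA digested with HinfI/RsaI, run on 0.8% agarose, transferred to nylon membrane and baked at 120 °C for 20 min. Telomeric smears detected by Southern analysis.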

The subject of experiment [9] is CA46. The experiment in a line: Cytotoxicity against human CA46 cells after 2 days by MTT assay. The experiment is classed as functional, cell-based. Particulars: CA46, 48 h. The method in brief:
as §2

Experiment [10] concerns HL-60. The experiment in a line: Cytotoxicity against human HL60 cells assessed as decrease in population doubling at 0.9 uM after 12 days. The class given is functional, cell-based.
Experiment [11] relates to HL-60. The experiment in a line: Induction of telomere shortening in human HL60 cells assessed as telomere length at 0.9 uM by telomeric restriction fragment assay. The class given is functional, cell-based. The method in brief: as §3
Experiment [12] deals with CA46. Kind of experiment: Induction of telomere shortening in human CA46 cells assessed as telomere length at 1.8 uM by telomeric restriction fragment assay. The class given is functional. Put shortly:
as §3

The test system of experiment [13] is CA46. Kind of experiment: Induction of senescence in human CA46 cells assessed as beta galactosidase activity at 0.9 uM for 16 days. The experiment is classed as functional, cell-based. The method in brief:
(§4)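 SA-β-Gal staining: HL60 or CA46 cells treated continuously with 0.9 µM ligand or 0.1% DMSO for 16 days. Fixed in 2% formaldehyde/0.2% glutaraldehyde for 15 min, stained overnight at 37 °C with 1 mg/mL X-gal, then examined by light microscopy (×400). Repeated twice.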

For experiment [14], the system named is HL-60. The experiment in a line: Cytotoxicity against human HL60 cells at 4.5 uM after 8 days. The class given is functional, cell-based.
Experiment [15] has as its system CA46. Kind of experiment: Cytotoxicity against human CA46 cells assessed as decrease in population doubling at 0.9 uM after 12 days. The experiment is classed as functional, cell-based.
The subject of experiment [16] is HL-60. Kind of experiment: Induction of senescence in human HL60 cells assessed as beta galactosidase activity at 0.9 uM for 16 days. The class given is functional, cell-based. The method in brief:
as §4

In experiment [17] the test system is HL-60. The experiment in a line: Cytotoxicity against human HL60 cells assessed as decrease in population doubling at 1.8 uM after 12 days. The class given is functional, cell-based.

Consider `O=C(CCN1CCCCC1)Nc1ccc(/C=C2\CCn3c2nc2ccc(NC(=O)CCN4CCCCC4)cc2c3=O)cc1`, for which, in the experiment on Nucleic Acid [1], the Kb was 8.1 10^6 M-1. The ΔTm in the experiment on Nucleic Acid [2] came out at 17.6 °C; in the experiment with Nucleic Acid [3], 0.1 °C. The compound further came in with an IC50 in experiment [4] of 15.2 µM.
For the compound `CN(C)CCCNc1c2ccccc2nc2c1[nH]c1ccccc12`, the ΔTm with Nucleic Acid [2] came out at 10.4 °C; with Nucleic Acid [3], 5.7 °C.
Regarding `O=C(CCN1CCCC1)Nc1ccc(/C=C2\CCn3c2nc2cc(NC(=O)CCN4CCCC4)ccc2c3=O)cc1`, the result with HL-60 [5], with Nucleic Acid [7], in the experiment on HL-60 [10], in the experiment with HL-60 [11], in the experiment with CA46 [13] and in the experiment on HL-60 [14] was Active. The result with CA46 [15], in the experiment with HL-60 [16] and in the experiment on HL-60 [17] was Active. For the same compound, the Kb in the experiment on Nucleic Acid [1] is 10.1 10^6 M-1. The IC50 with HL-60 [6] was determined as 33 µM; in the experiment with CA46 [9], 29 µM; in [4], 7.8 µM. For the same compound, the Activity with HL-60 [8] came out at 1.1 kilobase; with CA46 [12] it was 2.3 kilobase. For the same compound, the ΔTm with Nucleic Acid [2] is 21.9 °C; in the experiment with Nucleic Acid [3], 0.1 °C.
Regarding `O=C(CCN1CCCC1)Nc1ccc(/C=C2\CCn3c2nc2ccc(NC(=O)CCN4CCCC4)cc2c3=O)cc1`, the Kb in the experiment with Nucleic Acid [1] is 7.2 10^6 M-1. Besides, the ΔTm was 17.6 °C with Nucleic Acid [2] and 0.4 °C with Nucleic Acid [3]. Further, the IC50 in experiment [4] was found to be 9 µM.
Take `O=C(CCN1CCCCC1)Nc1ccc(/C=C2\CCn3c2nc2cc(NC(=O)CCN4CCCCC4)ccc2c3=O)cc1`: the Kb in the experiment with Nucleic Acid [1] is 9.8 10^6 M-1. Besides, the figures for the ΔTm with Nucleic Acid [2] and in the experiment with Nucleic Acid [3] were 22 °C and 0 °C, respectively. The compound further registered an IC50 in [4] of 9.3 µM.
